Compound activity (PubChem BioAssay)
In the library only some 2% were active in any assay of this set; here they are far more common.
CDK5 p35 inh = blocks human CDK5/p35 kinase activity. 0.01% of 330,000 active. Q00535+Q15078. inhibition, % at 10 µM. AID 488839. Recombinant CDK5/p35, ADP-Glo luminescence, 60 min;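 active means highest replicate inhibition of at least 50% and at least 75% of replicates reaching 50%; inconclusive means only one of the two criteria met; inactive means both criteria failed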;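 further: plate controls were DMSO neutral control for no effect and GW8510 at 10 µM for full effect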
Target sequence (Q00535 whole entry, looked up): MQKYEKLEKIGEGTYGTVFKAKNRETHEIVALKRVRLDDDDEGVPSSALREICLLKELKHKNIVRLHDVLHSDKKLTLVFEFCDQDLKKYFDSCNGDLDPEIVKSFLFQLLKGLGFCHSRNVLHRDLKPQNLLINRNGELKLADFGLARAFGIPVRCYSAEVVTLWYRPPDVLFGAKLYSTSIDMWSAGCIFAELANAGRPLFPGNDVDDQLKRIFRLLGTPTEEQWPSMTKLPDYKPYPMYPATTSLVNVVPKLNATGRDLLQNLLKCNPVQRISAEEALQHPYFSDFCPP
Target sequence (Q15078 whole entry, looked up): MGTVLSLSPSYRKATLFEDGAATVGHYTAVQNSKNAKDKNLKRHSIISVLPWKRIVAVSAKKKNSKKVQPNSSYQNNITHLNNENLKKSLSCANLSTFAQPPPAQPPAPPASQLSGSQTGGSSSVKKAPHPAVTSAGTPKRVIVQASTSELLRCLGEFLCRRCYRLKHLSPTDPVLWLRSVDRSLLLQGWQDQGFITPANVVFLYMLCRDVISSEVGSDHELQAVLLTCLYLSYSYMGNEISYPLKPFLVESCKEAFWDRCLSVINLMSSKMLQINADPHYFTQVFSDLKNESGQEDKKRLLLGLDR
SR-BI DiI-HDL act = activators of SR-BI mediated HDL lipid uptake; 0.096% of 320,000 active; activation, % at 12.5 µM; CHO ldlA[mSR-BI] cells, DiI-HDL uptake fluorescence, 3 h; 100 = double the neutral-control signal;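 active means mean replicate activation of at least 60% and every replicate at or above 60%; inconclusive means mean or all-replicate condition met, but not both; inactive means mean below 60% and not all replicates reaching 60%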;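 further: 0% = median plate neutral-control signal and 100% = twice that signal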
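Assay system: LDL receptor-deficient CHO ldlA cells overexpressing murine SR-BI / Medium: BSA-supplemented, HEPES-buffered Ham's F12, pH 7.4 / Probe or stimulus: DiI-labelled HDL at 10 µg/mL final / Timing: compound with DiI-HDL co-incubation, 3 h at 37 °C / Technique: bottom-read cell fluorescence after medium removal, ex 550/em 595 nm / Measure: HDL uptake via cellular fluorescence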
SR-BI DiI inh = mouse SR-BI HDL lipid transfer inhibition; Q61009; 0.96% of 320,000 active; inhibition, % at 12.5 µM; ldlA[mSR-BI] CHO cells, DiI-HDL uptake fluorescence, 3 h;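 active means mean replicate inhibition of at least 70% and a set share of replicates each scoring 70 or more; inconclusive means meets just one of the two criteria; inactive means fails both criteria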;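 further: 0% = median of neutral control wells and 100% = median of positive control wells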
dFosB act-1 = enhances mouse delta FosB homodimer DNA binding | P13346 | purified delta FosB, TAMRA-CDK5 oligo fluorescence polarization; percent of positive-control signal above neutral wells | activation, % at 25 µM | 0.99% of 340,000 active;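 active means mean activation above about 17%, with every replicate also reaching it, limit read from the data, passing the limit was not always enough; inconclusive means only one of the two conditions met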
dFosB act-2 = activators of mouse delta FosB homodimer DNA binding; AID 588690; 2,400 tested, under 10 active; activation, % at 24.9 µM; shares compounds with dFosB act-1; purified delta FosB, TAMRA-CDK5 oligo fluorescence polarization; normalised: neutral wells 0, positive control 100;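 active means highest replicate activation at or above 34% and every replicate reaching that threshold; inconclusive means meets only one of the two criteria; inactive means meets neither criterion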;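 further: higher polarization means more probe DNA bound by delta FosB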
* marks the source's active call; other numbers are inactive results; u = inconclusive; x = not tested or not shown.

SMILES	CDK5 p35 inh	SR-BI DiI-HDL act	SR-BI DiI inh	dFosB act-1	dFosB act-2
COC(=O)c1cc(C(=O)N2CCN(C(=O)c3ccco3)CC2)cc([N+](=O)[O-])c1	3	14	-14	-3	x
CCOc1ccc(NC(=O)CN(C)C(=O)CCNC(=O)c2ccc(Br)cc2)cc1OCC	1	-59	59	-8	x
Cc1ccc(S(=O)(=O)Nc2ccc3c(c2)nc2n3CCN(Cc3ccccc3)C2)cc1	-1	15	-15	5	x
COC(=O)c1cc(C(=O)OCC(=O)NCc2cccs2)cc([N+](=O)[O-])c1	0	10	-10	-9	x
O=C(CNC(=O)C1CCCCC1)OCC(=O)c1ccc(Br)cc1	1	15	-15	-3	x
O=C(CCC(=O)Nc1ccc(Cl)cc1Cl)NNC(=O)Nc1ccccc1	0	0	0	34*	1
CC(C)NC(=O)c1sc2nc3c(c(-c4cccs4)c2c1N)CN(C)CC3	0	3	-3	4	x
CCc1ccc(NC(=O)C(C)OC(=O)c2cc(=O)[nH]c3ccc(S(=O)(=O)Nc4ccc(F)cc4)cc23)cc1 (stereo not drawn)	0	8	-8	100*	-2
O=C(Nc1ccc(Br)cc1)c1cc(-c2ccc3c(c2)OCO3)on1	-2	x	x	25*	0
Cc1ccc(NC(=O)CC2=NC(=O)C(CC(=O)Nc3ccccc3F)S2)cc1 (stereo not drawn)	-2	x	x	46*	4
COc1cc(CNCCO)ccc1OCCc1ccccc1	0	-8	8	-5	x
COc1ccc(NC(=O)c2cc(-c3ccc4c(c3)OCO4)on2)cc1	-1	x	x	26*	-1
CCOc1ccc2nc(N(CCN(C)C)C(=O)c3ccc4c(c3)CCCC4)sc2c1	0	-62	62	30*	0
Cc1ccccc1N(C(=O)c1snc(C(N)=O)c1N)C(C(=O)NC1CCCCC1)c1ccc(O)cc1 (stereo not drawn)	-1	x	x	5	x
Nc1nc(CSC(=S)N2CCN(c3ccccc3)CC2)nc(Nc2ccc(F)cc2)n1	1	-27	27	47*	5
COc1ccc2nc(SCC(=O)Nc3ccc4sc(C)nc4c3)c(C#N)cc2c1	0	-63	63	21*	-14
COc1ccc(OCCN2C(=O)c3ccccc3C2=O)c([N+](=O)[O-])c1	1	-2	2	0	x
Cc1cccc2c1-c1sc(C(=O)Nc3cccnc3)cc1CO2	2	-33	33	32*	2
O=C(Nc1nc(-c2ccccc2)nc2ccccc12)c1ccc(F)cc1	-3	3	-3	22*	-2
O=C(Nc1cccnc1)c1cc2c(s1)-c1ccccc1OC2	-1	-39	39	0	x
O=C(Cn1c2ccccc2c(=O)c2ccccc21)Nc1ccccc1F	1	-1	1	37*	-2
O=C(NCc1ccccn1)c1ccc2c(=O)n3nc(Nc4ccccc4)sc3nc2c1	x	-5	5	27*	4
O=C(Cn1nc(C(F)F)cc1C1CC1)N1CCCC1	0	x	x	-11	x
COc1cc(/C=N/NC(=O)c2cc(C3CC3)[nH]n2)cc(OC)c1OC	-2	-26	26	20*	-1
CC[n+]1c(/C=C/c2ccc(OC)c(OC)c2)ccc2ccccc21	-1	2	-2	-6	x
SMILES	CDK5 p35 inh	SR-BI DiI-HDL act	SR-BI DiI inh	dFosB act-1	dFosB act-2
CC(NC(=O)COC(=O)c1cc2ccccc2cc1O)c1ccccc1 (stereo not drawn)	1	9	-9	24*	1
COc1ccc(-c2cc(-c3cccs3)c(C#N)c(SCC(=O)NCc3ccccc3OC)n2)cc1	1	-44	44	23*	3
COc1ccc(NC(=O)CCn2c(=S)[nH]c3ccccc3c2=O)cc1OC	0	14	-14	24*	4
O=C(Nc1ccc(NS(=O)(=O)c2ccccc2)cc1)c1ccc(Cl)cc1	1	-32	32	26*	1
NC(=O)COC(=O)c1oc2ccccc2c1CSc1ccc(Cl)cc1	0	-5	5	18*	5
Cc1ccc(CNC(=O)c2ccc(NC(=O)C3=CSCCO3)cc2)cc1	3	4	-4	28*	-8
